Experimental data collected from several papers.
Lines come from different studies, so protocols differ.
Cell line: BEAS-2B
Effect on: cell growth or viability
Method: MTT

SMILES | conditions | IC50 [µM]
CCOC(=O)c1cc(C)n(Cn2cnc3ccccc32)n1 | 24 h | 422
CC(=O)c1c(O)c2ccccc2oc1=O | 48 h | 28.9
OC1CCN(c2ccc(/C=N/NC(=S)NCCc3ccccc3)cc2)CC1 | 24 h | 15
C/C(=N\C(=S)/N=C(\C)c1c(O)c2ccccc2oc1=O)c1c(O)c2ccccc2oc1=O | 48 h | 9.01
COc1cccc2c1C(=O)c1c(O)c3c(c(O)c1C2=O)C[C@@](O)(C(=O)CO)C[C@@H]3O[C@H]1C[C@H](N)[C@H](O)[C@H](C)O1 | 24 h | > 100
C/C(=N\C(=O)/N=C(\C)c1c(O)c2ccccc2oc1=O)c1c(O)c2ccccc2oc1=O | 48 h | 21.9
Cc1cc(C)n(Cn2ccnc2)n1 | 24 h | 339
OC1CCN(c2ccc(/C=N/NC(=S)NC3CCCCC3)cc2)CC1 | 24 h | 14.5
Cc1cc(C)n(Cn2cnc3ccccc32)n1 | 24 h | 739
OC1CCN(c2ccc(/C=N/NC(=S)Nc3cccc(Cl)c3Cl)cc2)CC1 | 24 h | 16.9
C/C(=N\NC(=O)/N=C(\C)c1c(O)c2ccccc2oc1=O)c1c(O)c2ccccc2oc1=O | 48 h | 50.3
OC1CCN(c2ccc(/C=N/NC(=S)NCc3ccccc3)cc2)CC1 | 24 h | 12.6
C[C@H]1[C@H](C)CC[C@]2(C(=O)O)CC[C@]3(C)C(=CC[C@@H]4[C@@]5(C)CC[C@H](O)C(C)(C)[C@@H]5CC[C@]43C)[C@H]12 | 24 h | 16
Cc1cc(Cn2ccnc2)nn1C | 24 h | > 800
